A selection: hits, their analogues and other compounds. The true share with any hit is near 2.3%.
TAAR1 antagonist = human TAAR1 antagonists, primary screen, Fluo-8 calcium fluorescence, CHO RD-HGA16 cells; 360,000 tested, 1.5% active; AID 624466, 2012; inhibition, % at 3 µM; Trace amine-associated receptor 1 (Homo sapiens), Q96RJ0; antagonist;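 active means inhibition above a per-plate cutoff, the mean inhibition of test compounds on that plate plus 3 SD, cut at about 49% in these data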
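Material: CHO RD-HGA16 cells bearing hTAAR1; compound dosing: one-point dosing, 3 µM nominal final; schedule: dye loading 75 min at 37 °C, then 30 min room temperature; measured by: calcium fluorescence with Fluo-8; control set: vehicle and agonist controls; replication: n of 1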
OXTR potentiate = human OXTR potentiators, primary screen, fluorescence, CHO-OTR cells, Fluo-8 calcium; Fluo-8 calcium fluorescence, potentiator mode; 0% = oxytocin EC15, 100% = EC100; activation, % at 3 µM; 320,000 tested, 0.061% active; AID 2445, 2010;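 active means activation above that plate's cutoff, the mean activation of tested compounds plus 3 SD, cut at about 6.6% in these data, passing the limit was not always enough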
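Measured by – Fluo-8 calcium dye fluorescence · Test system – human OTR in CHO cells · Dosing – one concentration, 3.0 µM compound · Controls – EC15 oxytocin alone as 0%, 75 nM oxytocin as 100% · Evaluation – normalized max/min fluorescence ratio, % activation · Timing – 6 min pre-incubation, 100 s read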
TAAR1 agonist = human TAAR1 agonists, primary screen, Fluo-8 calcium fluorescence, CHO RD-HGA16 cells; Trace amine-associated receptor 1 (Homo sapiens), Q96RJ0; AID 624467, 2012; activation, % at 3 µM; 360,000 tested, 0.99% active; vehicle wells 0%, saturating PEA agonist 100%;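 active means activation above the mean activation of all test compounds in the run plus 3 SD, cut at about 38% in these data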
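test system = CHO RD-HGA16 cells carrying human TAAR1 plus Gα16 | schedule = 17-24 h seeding, 75 min 37 °C dye, 30 min RT | compound dosing = 3 µM single concentration | control set = DMSO and PEA EC100 | replicates = n 1 | signal = Fluo-8 fluorescence, 5 s baseline then 140 s kinetic read | measure = percent activation vs PEA EC100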
V1R ag counter = agonists of human V1a receptor, primary screen, counter-screen for OXTR agonist project, fluorescence, CHO-V1R cells; Vasopressin V1a receptor (Homo sapiens), P37288; Fluo-8 calcium fluorescence, agonist mode; 0% DMSO, 100% 3 nM vasopressin; activation, % at 3 µM; 320,000 tested, 0.25% active;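 active means activation above the mean activation of all tested compounds plus 3 SD, per screening run, cut at about 20% in these data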;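 further: signal is peak over basal fluorescence ratio across a 100 second FLIPR read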
Target sequence (P37288 whole entry, looked up): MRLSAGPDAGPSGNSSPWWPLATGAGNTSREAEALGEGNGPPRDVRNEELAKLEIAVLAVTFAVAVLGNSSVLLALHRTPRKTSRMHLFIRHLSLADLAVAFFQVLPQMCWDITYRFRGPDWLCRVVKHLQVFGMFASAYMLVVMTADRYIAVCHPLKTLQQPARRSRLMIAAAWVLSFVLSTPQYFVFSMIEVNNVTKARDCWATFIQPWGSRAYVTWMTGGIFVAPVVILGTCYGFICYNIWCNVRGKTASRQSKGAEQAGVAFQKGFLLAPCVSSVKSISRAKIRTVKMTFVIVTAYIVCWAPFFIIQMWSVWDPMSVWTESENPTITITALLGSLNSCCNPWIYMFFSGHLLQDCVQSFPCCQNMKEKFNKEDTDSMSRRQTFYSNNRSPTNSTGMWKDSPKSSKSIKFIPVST
OXTR agonist = human OXTR agonists, primary screen, fluorescence, CHO-OTR cells, Fluo-8 calcium | Oxytocin receptor (Homo sapiens), P30559 | Fluo-8 calcium fluorescence; normalized: DMSO 0%, oxytocin 100% | activation, % at 3 µM | 320,000 tested, 0.32% active | AID 2435, 2010;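 active means activation above the mean of all tested compounds plus 3 SD, cutoff set per screening run, cut at about 20% in these data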;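 further: peak over basal fluorescence ratio from a 100 s FLIPR kinetic read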
Hits are given with their value.

For Cc1cc(C)n(-c2ccc(NN=C(C#N)C#N)cc2)n1 the results were TAAR1 antagonist inactive, OXTR potentiate inactive, TAAR1 agonist inactive, V1R ag counter inactive and OXTR agonist inactive.
For CC1CCN(CC(=O)c2ccc3c(c2)OCCO3)CC1 the results were TAAR1 antagonist inactive, OXTR potentiate inactive, TAAR1 agonist inactive, V1R ag counter inactive and OXTR agonist inactive.
`CCCNS(=O)(=O)c1ccc(OCC(=O)N2CCN(Cc3ccc4c(c3)OCO4)CC2)c(C)c1` gave TAAR1 antagonist inactive, OXTR potentiate inactive, TAAR1 agonist inactive, V1R ag counter inactive and OXTR agonist inactive.
`CCCCNC(C)Cc1ccccc1` (configuration not stated) gave TAAR1 antagonist inactive, OXTR potentiate inactive, TAAR1 agonist inactive, V1R ag counter inactive and OXTR agonist inactive.
Screening O=c1[nH]c(=O)n(-c2ccccc2)c(O)c1/C=C/C=Nc1ccccc1 returned TAAR1 antagonist inactive, OXTR potentiate inactive, TAAR1 agonist inactive, V1R ag counter inactive and OXTR agonist inactive.
For O=C1NC(=O)N(c2ccccc2F)C(=O)/C1=C/c1ccc(Sc2nc3ccccc3[nH]2)o1 the results were TAAR1 antagonist 57, OXTR potentiate inactive, TAAR1 agonist 74, V1R ag counter 28 and OXTR agonist 39.
Screening COC1C(C)OC(OC2CC(C)(O)Cc3cc4c(c(O)c32)C(=O)c2c(O)cc3c(c2C4=O)OC2OC3(C)C(O)C(N(C)C)C2O)C(OC)C1(C)OC (configuration not stated) returned TAAR1 antagonist inactive and TAAR1 agonist 47.
CCOC(=O)C1CCCN(c2ccc([N+](=O)[O-])c3nonc23)C1 (configuration not stated) was read as TAAR1 antagonist 71 and TAAR1 agonist 225.
Screening CCN(CC)CCC(=O)O[C@H]1CC[C@]2(C)C3CC[C@@]4(C)C(CC[C@]4(C)O)C3CC[C@H]2C1 (some centres not stated) returned TAAR1 antagonist 60, OXTR potentiate inactive, TAAR1 agonist 43, V1R ag counter inactive and OXTR agonist inactive.
`NCCc1ccc(S(N)(=O)=O)cc1` gave TAAR1 antagonist inactive, OXTR potentiate inactive, TAAR1 agonist inactive, V1R ag counter inactive and OXTR agonist inactive.
Cc1cccc(OP(=O)(Oc2ccccc2)OC(c2ccccc2)C(F)(F)F)c1 (configuration not stated) was read as TAAR1 antagonist 51, OXTR potentiate inactive, TAAR1 agonist inactive, V1R ag counter inactive and OXTR agonist inactive.
`C#C[C@]1(O)CCC2C3C(=O)C=C4C=CCC[C@]4(C)C3CC[C@@]21C` (some centres not stated) gave TAAR1 antagonist 49 and TAAR1 agonist inactive.
CC(C)(C)n1nnnc1C(c1cccs1)N1CCC2(CC1)C(=O)NCN2c1ccccc1 (configuration not stated) was read as TAAR1 antagonist inactive and TAAR1 agonist inactive.
O=C1NC(=O)N(CCc2ccc(F)cc2)C(=O)/C1=C/c1ccco1 was read as TAAR1 antagonist inactive, OXTR potentiate inactive, TAAR1 agonist inactive, V1R ag counter inactive and OXTR agonist inactive.
C#C[C@]1(O)CCC2C3C(CC[C@@]21C)[C@@]1(C)CC[C@@H](O)CC1=C[C@H]3O (some centres not stated) was read as TAAR1 antagonist inactive, OXTR potentiate inactive, TAAR1 agonist inactive, V1R ag counter inactive and OXTR agonist inactive.
For CC1CCCN(CC(=O)c2ccc(Cl)c(Cl)c2)C1 (configuration not stated) the results were TAAR1 antagonist inactive, OXTR potentiate inactive, TAAR1 agonist 42, V1R ag counter inactive and OXTR agonist inactive.
For Cc1ccc(/C=C2/C(=O)NC(=O)N(CCc3ccc(F)cc3)C2=O)o1 the results were TAAR1 antagonist inactive, OXTR potentiate inactive, TAAR1 agonist 39, V1R ag counter inactive and OXTR agonist inactive.
`CCCCCn1c(N)c(C(=O)NCc2cccs2)c2nc3ccccc3nc21` gave TAAR1 antagonist inactive, OXTR potentiate inactive, TAAR1 agonist inactive, V1R ag counter inactive and OXTR agonist inactive.
Screening CC1=C(C)CC2(C(=O)NC(=O)NC2=O)C(C)C1 (configuration not stated) returned TAAR1 antagonist inactive and TAAR1 agonist inactive.
For COc1ccc(OC)c(-n2c(O)c(C=NCCN3CCNCC3)c(=O)[nH]c2=S)c1 the results were TAAR1 antagonist inactive, OXTR potentiate inactive, TAAR1 agonist inactive, V1R ag counter inactive and OXTR agonist inactive.
For O=c1cccc2n1CC1CNCC2C1 (configuration not stated) the results were TAAR1 antagonist inactive, OXTR potentiate inactive, TAAR1 agonist inactive, V1R ag counter inactive and OXTR agonist inactive.
Screening CCOC(=O)[C@]12Cc3c(cc(OC)c(OC)c3OC)[C@H]1N(C)C(=O)c1cc(OC)ccc12 returned TAAR1 antagonist inactive and TAAR1 agonist inactive.
For NCCc1ccccc1 the results were TAAR1 antagonist 81, OXTR potentiate inactive, TAAR1 agonist 92, V1R ag counter inactive and OXTR agonist inactive.
Cc1cc(/C=C2\C(=O)NC(=O)N(c3cccc(F)c3)C2=O)c(C)n1-c1cc(C(=O)O)cc(C(=O)O)c1 was read as TAAR1 antagonist inactive, OXTR potentiate inactive, TAAR1 agonist inactive, V1R ag counter inactive and OXTR agonist inactive.
For Nc1c(C(=O)NCCCc2ccccc2)c2nc3ccccc3nc2n1Cc1cccs1 the results were TAAR1 antagonist inactive, OXTR potentiate inactive, TAAR1 agonist 37, V1R ag counter inactive and OXTR agonist inactive.
For Cc1cc(C)cc(-n2c(C)cc(/C=C3\C(=O)NC(=O)N(C)C3=O)c2C)c1 the results were TAAR1 antagonist inactive, OXTR potentiate inactive, TAAR1 agonist 38, V1R ag counter inactive and OXTR agonist inactive.
CCN1/C(=C\C=C\C2=[N+](CC)c3ccccc3C2(C)C)C(C)(C)c2ccccc21 was read as OXTR potentiate inactive, V1R ag counter 459 and OXTR agonist 443.
Screening N#CC(C#N)=NNc1ccc(-n2ccc(C(F)(F)F)n2)cc1 returned TAAR1 antagonist inactive, OXTR potentiate inactive, TAAR1 agonist inactive, V1R ag counter inactive and OXTR agonist 24.
For COc1ccc(-n2c(O)c(/C=C/C=Nc3ccccc3)c(=O)[nH]c2=O)cc1 the results were TAAR1 antagonist inactive, OXTR potentiate inactive, TAAR1 agonist 63, V1R ag counter 43 and OXTR agonist 80.
For O=c1[nH]c(=O)n(C2CCCCC2)c(O)c1/C=C/C=Nc1ccccc1 the results were TAAR1 antagonist inactive, OXTR potentiate inactive, TAAR1 agonist 39, V1R ag counter inactive and OXTR agonist inactive.

Compound activity from PubChem.
